ChEMBL document CHEMBL1128603, “Novel deltorphin heptapeptide analogs with potent delta agonist, delta antagonist, or mixed mu antagonist/delta agonist properties” (J Med Chem, 1995)
Starred links: 1 amine or outer side, 2 acyl side, 3 side chain; linkers in the order of their positions; H or OH if unused. Non-standard residues stand in square brackets, D forms with d. Residues, ends and D or L forms follow the SMILES beside them. X1 = CSCC[C@H](CN([C@@H](Cc1ccccc1)C(=O)[*:2])[*:1])N[*:3]; Tle = CC(C)(C)[C@H](N)C(=O)O; NBuGly = CCCCNCC(=O)O

Assays:
[1] = target: Mu-type opioid receptor (Rattus norvegicus, UniProt P33535); assay: Inhibition of [3H]DAGO binding to rat brain Opioid receptor mu 1
Sequence of Mu-type opioid receptor (P33535 whole entry): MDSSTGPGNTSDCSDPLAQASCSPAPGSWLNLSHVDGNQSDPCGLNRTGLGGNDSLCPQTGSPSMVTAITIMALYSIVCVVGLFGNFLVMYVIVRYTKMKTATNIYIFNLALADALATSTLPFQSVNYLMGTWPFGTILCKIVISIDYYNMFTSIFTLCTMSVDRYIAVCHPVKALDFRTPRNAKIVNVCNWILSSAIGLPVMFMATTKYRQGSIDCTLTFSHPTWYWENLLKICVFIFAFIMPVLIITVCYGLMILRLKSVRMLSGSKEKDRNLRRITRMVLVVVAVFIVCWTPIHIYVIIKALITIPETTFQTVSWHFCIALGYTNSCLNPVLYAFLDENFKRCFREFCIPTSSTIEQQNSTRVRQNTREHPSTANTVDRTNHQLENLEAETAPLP
Procedure, shortened: (§1)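 Crude rat brain synaptosomal fraction (600 μg protein/mL) in 50 mM Tris-HCl pH 7.4 with BSA, bacitracin, bestatin and soybean trypsin inhibitor. Radioligand [3H]DAGO (μ) or [3H]DADLE (δ) at 2 nM. The δ assay also held 2.6 μM [Nα-MePhe3,D-Pro4]morphiceptin to block μ sites. Nonspecific binding with 1 μM unlabeled ligand. Incubated 60 min at 25 °C, filtered on PEI-soaked GF/B, counted by scintillation. Ki from IC50 by Cheng-Prusoff; mean of three.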

[2] = species: Cavia porcellus; assay: In vitro inhibitory concentration against electrically induced contraction of guinea pig ileum (GPI); assay type: functional
Procedure, shortened: (§2)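 Electrically stimulated isolated tissue: longitudinal muscle strips of Hartley guinea pig ileum (250-300 g) for GPI, vas deferens of male ddY mouse (25-35 g) for MVD. IC50 read from log dose-response curves of contraction inhibition.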

[3] = species: Mus musculus; assay: In vitro inhibitory concentration against electrically induced contraction of mouse vas deferens (MVD); assay type: functional; procedure, shortened: as §2
[4] = target: Delta-type opioid receptor (Rattus norvegicus, UniProt P33533); assay: Inhibition of [3H]-DADLE binding to rat brain delta receptor; procedure, shortened: as §1
Sequence of Delta-type opioid receptor (P33533 whole entry): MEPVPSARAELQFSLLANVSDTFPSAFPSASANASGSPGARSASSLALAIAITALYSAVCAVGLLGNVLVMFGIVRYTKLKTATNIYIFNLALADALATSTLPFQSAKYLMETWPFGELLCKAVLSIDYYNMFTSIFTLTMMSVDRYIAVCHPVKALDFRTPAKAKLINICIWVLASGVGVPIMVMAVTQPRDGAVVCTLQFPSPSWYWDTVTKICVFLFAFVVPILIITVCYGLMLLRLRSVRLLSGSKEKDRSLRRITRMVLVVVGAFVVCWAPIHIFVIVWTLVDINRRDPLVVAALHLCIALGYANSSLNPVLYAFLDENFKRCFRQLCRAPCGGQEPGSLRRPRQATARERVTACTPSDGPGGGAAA

[5] = target: Opioid receptors; mu & delta (Rattus norvegicus) (UniProt P33533+P33535); assay: Relative binding affinity for mu and delta opioid receptors; assay type: protein assay
Sequence of Opioid receptors; mu & delta (Rattus norvegicus) (P33533 whole entry, looked up): as the sequence (P33533 whole entry) above
Sequence of Opioid receptors; mu & delta (Rattus norvegicus) (P33535 whole entry, looked up): as the sequence (P33535 whole entry) above

[6] = IC50 ratio measured as the IC50 values of GPI to that of MVD.; assay type: functional
[7] = target: Mu-type opioid receptor (Cavia porcellus) (UniProt P97266); assay: Ratio of antagonistic activity against mu receptors in guinea pig ileum in presence and absence of mu agonist DAGO; assay type: functional, tissue-based
Sequence of Mu-type opioid receptor (Cavia porcellus) (P97266 whole entry): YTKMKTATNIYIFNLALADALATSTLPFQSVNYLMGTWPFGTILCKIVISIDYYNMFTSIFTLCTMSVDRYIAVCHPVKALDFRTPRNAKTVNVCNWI
Procedure, shortened: (§3)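 Agonist log dose-response curves were run with and without a fixed antagonist level. Ke was derived from the ratio of the IC50 values.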

[8] = target: Mu-type opioid receptor (Cavia porcellus) (UniProt P97266); assay: Ratio of antagonistic activity against mu receptors in guinea pig ileum in presence and absence of mu agonist dermorphin; assay type: functional, tissue-based; procedure, shortened: as §3
[9] = target: Delta-type opioid receptor (Mus musculus) (UniProt P32300); assay: Ratio of antagonistic activity against delta receptors in mouse vas deferens in presence and absence of delta agonist DPDPE; assay type: functional; procedure, shortened: as §3
Sequence of Delta-type opioid receptor (Mus musculus) (P32300 whole entry): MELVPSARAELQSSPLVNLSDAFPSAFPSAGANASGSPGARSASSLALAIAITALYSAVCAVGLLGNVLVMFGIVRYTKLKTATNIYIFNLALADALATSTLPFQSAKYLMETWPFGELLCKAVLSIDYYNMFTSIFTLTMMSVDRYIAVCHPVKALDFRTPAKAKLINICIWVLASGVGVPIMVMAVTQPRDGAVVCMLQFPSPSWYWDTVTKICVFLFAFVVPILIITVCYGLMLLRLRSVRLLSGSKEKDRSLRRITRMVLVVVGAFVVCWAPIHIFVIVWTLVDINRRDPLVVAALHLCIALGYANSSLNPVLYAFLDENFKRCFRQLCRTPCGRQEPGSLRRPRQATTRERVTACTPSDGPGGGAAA

[10] = target: Delta-type opioid receptor (Mus musculus) (UniProt P32300); assay: Ratio of antagonistic activity against delta receptors in mouse vas deferens in presence and absence of delta agonist deltorphin; assay type: functional; procedure, shortened: as §3
[11] = target: Delta-type opioid receptor (Mus musculus) (UniProt P32300); assay: Ratio of antagonistic activity against delta receptors in mouse vas deferens in presence and absence of delta agonist leu-enkephalin; assay type: functional; procedure, shortened: as §3
[12] = target: Delta-type opioid receptor (Mus musculus) (UniProt P32300); assay: Ratio of antagonistic activity against delta receptors in mouse vas deferens in presence and absence of delta agonist DADLE; assay type: functional; procedure, shortened: as §3
[13] = target: Delta-type opioid receptor (Mus musculus) (UniProt P32300); assay: Ratio of antagonistic activity against delta receptors in mouse vas deferens in presence and absence of delta agonist DL-II; assay type: functional; procedure, shortened: as §3

| SMILES | Ki [1] [nM] | IC50 ([2]; Cavia porcellus, Ileum) [nM] | IC50 ([3]; Mus musculus) [nM] | Ki [4] [nM] | Ki ratio [5] | Ratio [6] | also measured |
| --- | --- | --- | --- | --- | --- | --- | --- |
| CSCC[C@H](NC(=O)[C@H](CC(C)C)NC(=O)[C@H](Cc1cnc[nH]1)NC(=O)[C@H](Cc1ccccc1)NC(=O)[C@@H](CCSC)NC(=O)[C@@H](N)Cc1ccc(O)cc1)C(=O)N[C@@H](CC(=O)O)C(N)=O (H-Y[dM]FHLMD-NH2) | 219 | 632 | 0.93 | 0.19 |  |  |  |
| CCCCN(CC(=O)N[C@@H](CC(=O)O)C(N)=O)C(=O)[C@H](CC(C)C)NC(=O)[C@H](Cc1c[nH]cn1)NC(=O)[C@H](Cc1ccccc1)NC(=O)[C@@H](CCSC)NC(=O)[C@@H](N)Cc1ccc(O)cc1 | 820 | 578 | 0.56 | 0.04 | 18200 | 1030 |  |
| CCCCN(CC(=O)N[C@@H](CC(=O)O)C(N)=O)C(=O)[C@H](CC(C)C)NC(=O)[C@H](Cc1c[nH]cn1)NC(=O)[C@H](Cc1ccccc1)NC[C@@H](CCSC)NC(=O)[C@@H](N)Cc1ccc(O)cc1 (H-[X1](Tyr)HL[NBuGly]D-NH2) |  | 422 | 26 |  | 76 | 16 |  |
| CCCCN(CC(=O)N[C@@H](CC(=O)O)C(N)=O)C(=O)[C@@H](NC(=O)[C@H](Cc1cnc[nH]1)NC(=O)[C@H](Cc1ccccc1)NC[C@@H](CCSC)NC(=O)[C@@H](N)Cc1ccc(O)cc1)C(C)(C)C (H-[X1](Tyr)H[Tle][NBuGly]D-NH2) | 157 |  |  | 2.56 |  |  |  |
| CCCCN(CC(=O)N[C@@H](CC(=O)O)C(N)=O)C(=O)[C@H](CC(C)C)NC(=O)[C@H](Cc1cnc[nH]1)NC(=O)[C@H](Cc1ccccc1)NC[C@@H](CCSC)NC(=O)[C@@H](N)Cc1ccc(O)cc1 (H-[X1](Tyr)HL[NBuGly]D-NH2) | 143 |  |  | 1.89 |  |  |  |
| CSCC[C@@H](NC(=O)[C@@H](N)Cc1ccc(O)cc1)C(=O)N[C@@H](Cc1ccccc1)C(=O)N[C@@H](Cc1c[nH]cn1)C(=O)N[C@@H](CC(C)C)C(=O)N[C@H](C(=O)N[C@@H](CC(=O)O)C(N)=O)C(C)(C)C | 271 | 325 | 1.28 | 0.46 | 589 | 254 |  |
| CSCC[C@@H](NC(=O)[C@@H](N)Cc1ccc(O)cc1)C(=O)N[C@@H](Cc1ccccc1)C(=O)N[C@@H](Cc1c[nH]cn1)C(=O)N[C@@H](CC(C)C)C(=O)N(CC(=O)N[C@@H](CC(=O)O)C(N)=O)CC(C)C | 58 | 3870 | 2.36 | 0.85 | 68 | 1640 | Ke [7]: 138 nM; Ke [8]: 165 nM |
| CC[C@H](C)N(CC(=O)N[C@@H](CC(=O)O)C(N)=O)C(=O)[C@H](CC(C)C)NC(=O)[C@H](Cc1c[nH]cn1)NC(=O)[C@H](Cc1ccccc1)NC(=O)[C@@H](CCSC)NC(=O)[C@@H](N)Cc1ccc(O)cc1 (stereo in doubt; 6b) [listing 1 of 2 here] |  |  |  |  | 9690 | 844 |  |
| CSCC[C@H](NC(=O)[C@@H](NC(=O)[C@H](Cc1c[nH]cn1)NC(=O)[C@H](Cc1ccccc1)NC(=O)[C@@H](CCSC)NC(=O)[C@@H](N)Cc1ccc(O)cc1)C(C)(C)C)C(=O)N[C@@H](CC(=O)O)C(N)=O | 382 | 1200 | 2430 | 9.45 | 40 | 0.5 | Ke [9]: 311 nM; Ke [10]: 16.1 nM; Ke [11]: 18.4 nM; Ke [12]: 15.8 nM; Ke [13]: 17.2 nM |
| CC[C@H](C)N(CC(=O)N[C@@H](CC(=O)O)C(N)=O)C(=O)[C@H](CC(C)C)NC(=O)[C@H](Cc1c[nH]cn1)NC(=O)[C@H](Cc1ccccc1)NC(=O)[C@@H](CCSC)NC(=O)[C@@H](N)Cc1ccc(O)cc1 (stereo in doubt; 6a) [listing 1 of 2 here] | 856 |  |  | 0.1 |  |  | IC50 [2]: 684 nM; IC50 [3]: 0.88 nM |
| Oc1ccc2c3c1O[C@H]1c4[nH]c5ccccc5c4C[C@@]4(O)[C@@H](C2)N(CC2CC2)CC[C@]314 |  |  |  |  |  |  | Ke [9]: 0.65 nM; Ke [10]: 0.65 nM; Ke [7]: 52.2 nM; Ke [11]: 0.94 nM; Ke [12]: 0.67 nM; Ke [8]: 151 nM; Ke [13]: 0.67 nM |
| CSCC[C@H](NC(=O)[C@H](C)NC(=O)[C@H](Cc1c[nH]cn1)NC(=O)[C@H](Cc1ccccc1)NC(=O)[C@@H](CCSC)NC(=O)[C@@H](N)Cc1ccc(O)cc1)C(=O)N[C@@H](CC(=O)O)C(N)=O | 133 | 216 | 406 | 1.71 | 78 | 0.5 | Ke [10]: 632 nM; Ke [11]: 721 nM; Ke [12]: 598 nM |
| CC[C@H](C)N(CC(=O)N[C@@H](CC(=O)O)C(N)=O)C(=O)[C@H](CC(C)C)NC(=O)[C@H](Cc1c[nH]cn1)NC(=O)[C@H](Cc1ccccc1)NC(=O)[C@@H](CCSC)NC(=O)[C@@H](N)Cc1ccc(O)cc1 (stereo in doubt; 6a) [listing 2 of 2 here] |  |  |  |  | 8730 | 777 |  |
| CCCCN(CC(=O)N[C@@H](CC(=O)O)C(N)=O)C(=O)[C@@H](NC(=O)[C@H](Cc1c[nH]cn1)NC(=O)[C@H](Cc1ccccc1)NC[C@@H](CCSC)NC(=O)[C@@H](N)Cc1ccc(O)cc1)C(C)(C)C (H-[X1](Tyr)H[Tle][NBuGly]D-NH2) |  | 995 | 42 |  | 61 | 23 |  |
| CC[C@H](C)N(CC(=O)N[C@@H](CC(=O)O)C(N)=O)C(=O)[C@H](CC(C)C)NC(=O)[C@H](Cc1c[nH]cn1)NC(=O)[C@H](Cc1ccccc1)NC(=O)[C@@H](CCSC)NC(=O)[C@@H](N)Cc1ccc(O)cc1 (stereo in doubt; 6b) [listing 2 of 2 here] | 798 | 642 | 0.76 | 0.09 |  |  |  |
| CCCCN(CC(=O)N[C@@H](CC(=O)O)C(N)=O)C(=O)[C@@H](NC(=O)[C@H](Cc1c[nH]cn1)NC(=O)[C@H](Cc1ccccc1)NC(=O)[C@@H](CCSC)NC(=O)[C@@H](N)Cc1ccc(O)cc1)C(C)(C)C | 152 | 1680 | 1910 | 12.4 | 12 | 0.9 | Ke [7]: 520 nM; Ke [8]: 554 nM |
